M1 agonist: agonists of M1 muscarinic receptor; CHO-M1 cells, Fluo-4 calcium fluorescence, agonist mode; hits give high values; B-score at 10 µM; 64,000 compounds, 3% hits;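 active = fluorescence rise, raw or as B-score row- and column-corrected plate score, outside the 99.7% band of its plate's samples, either direction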
S1P1 ag-PAM: agonists and agonism potentiators of human S1P1 receptor; 56,000 compounds, 0.57% hits; P21453; activation, % at 9.5 µM; S1P1 CRE-bla cells, forskolin, beta-lactamase FRET, potentiator mode; S1P1 agonist co-added at EC20, 2 nM; 100% = saturating reference agonist, 0% = basal;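 active = activation above a cutoff set at the mean activation of all tested compounds plus 3 SD, cut at about 54% in these data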;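 note: forskolin at 4 µM as EC80 and the EC20 agonist is SEW2871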
Target sequence (P21453 whole entry, looked up): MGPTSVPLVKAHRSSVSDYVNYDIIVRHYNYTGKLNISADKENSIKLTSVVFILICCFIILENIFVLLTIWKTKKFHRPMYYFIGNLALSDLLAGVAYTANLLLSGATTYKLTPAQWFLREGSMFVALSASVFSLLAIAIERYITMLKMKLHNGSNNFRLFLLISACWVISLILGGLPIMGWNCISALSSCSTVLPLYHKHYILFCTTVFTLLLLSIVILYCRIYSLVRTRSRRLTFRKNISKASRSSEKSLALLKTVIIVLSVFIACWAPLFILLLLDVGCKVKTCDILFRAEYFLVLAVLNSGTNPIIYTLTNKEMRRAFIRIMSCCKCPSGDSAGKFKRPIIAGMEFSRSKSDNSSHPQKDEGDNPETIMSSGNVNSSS
S1P3 ag: activates the human S1P3 receptor | Q99500 | S1P3 NFAT-BLA reporter cells, agonism, FRET ratio; relative to 1 µM S1P, basal subtracted | activation, % at 4.5 µM | 60,000 compounds, 0.1% hits | AID 373;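 active = activation above the screen-wide mean plus 3 SD, cut at about 4.5% in these data, passing the limit was not always enough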
Target sequence (Q99500 whole entry, looked up): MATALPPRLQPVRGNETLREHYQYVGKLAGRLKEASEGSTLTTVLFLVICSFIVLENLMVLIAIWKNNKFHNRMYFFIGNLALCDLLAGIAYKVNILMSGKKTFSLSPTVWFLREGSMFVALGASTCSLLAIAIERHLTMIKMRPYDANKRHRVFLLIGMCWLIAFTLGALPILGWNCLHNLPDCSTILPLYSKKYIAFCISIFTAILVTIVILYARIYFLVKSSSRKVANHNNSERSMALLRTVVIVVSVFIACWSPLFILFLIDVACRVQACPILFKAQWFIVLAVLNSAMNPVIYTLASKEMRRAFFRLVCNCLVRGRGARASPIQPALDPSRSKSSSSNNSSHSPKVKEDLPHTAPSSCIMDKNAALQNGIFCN
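Assay system: stable CHO line with human S1P3, Gα16, NFAT-BLA reporter; Detection: FRET β-lactamase substrate fluorescence, excitation 405 nm, 460/535 nm emission ratio, background-subtracted; Read-out: percent activation versus median 1 µM S1P response, basal-subtracted, per plate; Incubation: cells plated overnight, compound 4 h 37 °C, substrate 2 h RT.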
M1 antagonist: blocks the rat M1 muscarinic receptor response to acetylcholine; P08482; CHO-M1 cells, Fluo-4 calcium, ACh EC80 antagonist mode; hits give low values; B-score at 10 µM; 64,000 compounds, 3.4% hits;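 active = calcium fluorescence response, raw or row-and-column corrected B-score, differing from the plate sample mean either way at a set confidence level, mostly lower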
D1 allo mod: D1 dopamine receptor (human) allosteric modulation; P21728; HEK293 D1, CRE-luciferase, dopamine EC30 potentiation; actives deviate in either direction; B-score at 10 µM; 58,000 compounds, 5.9% hits;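 active = luminescence count or its row- and column-corrected plate score outside the 99.7% band of the plate's sample wells, on either side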
M1 agonist conf: confirmation of rat M1 muscarinic receptor agonists; shares compounds with M1 agonist; CHO-M1 cells, Fluo-4 calcium fluorescence, agonist mode; actives lie on both sides; fluorescence change (max-min) at 10 µM; 1,700 compounds, 19% hits;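 active = fluorescence change differs from the solvent-only DMSO control mean at a set confidence level in both duplicate runs; inconclusive = differs from solvent-only control mean in just one of two runs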;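 note: an EC20 dose of acetylcholine follows compound addition during the same imaging run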
M4 ag counter: activates rat M4 receptor in counter-screen for M1 agonists. shares compounds with M1 agonist. CHO M4/Gqi5 cells, Fluo-4 calcium fluorescence, agonist mode; actives lie on both sides. fluorescence change (max-min) at 10 µM. 1,700 compounds, 9% hits. AID 1741;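 active = fluorescence change differing from the plate's solvent-only control wells at 99.7% confidence in both duplicates, whether higher or lower; inconclusive = differs from solvent controls in only one of two duplicates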
M1 antag conf: M1 muscarinic receptor (rat) antagonism, confirmed | shares compounds with M1 antagonist | CHO-M1 cells, Fluo-4 calcium, ACh EC80 antagonism; hits give low values | calcium response (max-min fluorescence) at 10 µM | 1,700 compounds, 43% hits;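 active = calcium response below the same-plate mean of wells given acetylcholine alone at its 80%-effect dose, minus 3 SD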
mGluR4 antag: acts on human mGluR4 in M1 antagonist selectivity test | shares compounds with M1 antagonist | CHO-mGluR4 calcium flux, Fluo-4 fluorescence, glutamate EC80; hits give low values | fluorescence response (max-min) at 10 µM | 1,700 compounds, 0.9% hits | AID 678;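 active = fluorescence response below the plate's average for near-maximal glutamate wells, less 3 SD of those wells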;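 note: raw unnormalized fluorescence span taken in the window right after glutamate addition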
D1 PAM confirm: confirmation of human D1 dopamine receptor allosteric modulators | shares compounds with D1 allo mod | HEK293 D1 CRE-luciferase, dopamine EC30 potentiation; hits give high values | luminescence at 10 µM | 2,200 compounds, 88% hits;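 active = luminescence in either of two replicates above the same-plate mean plus 3 SD of the low-dose dopamine control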
D1 ag no DA: D1 (human) signaling in absence of dopamine; HEK293 D1 CRE-luciferase, luminescence, no dopamine; hits give high values; 1,900 compounds, 0.8% hits; shares compounds with D1 allo mod; AID 646; luminescence at 10 µM; in the data active = luminescence above about 3900
Isoprot counter: alters isoproterenol CRE-luciferase response in HEK293 cells | shares compounds with D1 allo mod | HEK293 D1 CRE-luciferase, isoproterenol EC30 counter-screen | calls only at 10 µM | 2,200 compounds, 63% hits | AID 647;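 active = luminescence in either replicate above plate mean of wells with a partly effective reference agonist dose plus 3 SD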;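 note: isoproterenol raises cAMP through native beta-adrenoceptor Gs so signal bypasses D1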
Of the large screens only hits and unclear results are named; the others gave an inactive call (follow-up assays come after a bar, where shown). Shown are actives, neighbours in structure and some others; about 11% of the full set was active somewhere.

O=C(c1ccccc1F)N1CCN(c2cccc(C(F)(F)F)c2)CC1	M1 antagonist -2.9 | M1 antag conf inactive | mGluR4 antag inactive
Cn1ccnc1C(O)(c1nnc(-c2ccccc2)o1)C(F)(F)F (stereo not given)	none
CCOc1ccc(-c2nc(CSCC(=O)N3CCN(C(=O)c4ccco4)CC3)c(C)o2)cc1	M1 agonist -3.5, D1 allo mod 3.6 | M1 agonist conf inconclusive | M4 ag counter inactive | D1 PAM confirm inactive | D1 ag no DA inactive | Isoprot counter active
Cc1cc(N)n(-c2nc(-c3cccnc3)nc3ccccc23)n1	M1 agonist 5.6, D1 allo mod 4.3 (no result: S1P1 ag-PAM, S1P3 ag) | M1 agonist conf inconclusive | M4 ag counter inactive | D1 PAM confirm 12176 | D1 ag no DA inactive | Isoprot counter inactive
CCCCCOc1ccc(NS(C)(=O)=O)cc1	none
COc1ccc(NC2=NCCC(=O)N2Cc2cccs2)cc1	none
COc1ccc(OC)c(NC(=O)CN2C(=O)C3(OCCCO3)c3ccccc32)c1	none
CC(C)(C)C(=O)c1sc(Nc2ccccc2)nc1N	M1 agonist 3.1, D1 allo mod 12 | M1 agonist conf inconclusive | M4 ag counter inactive | D1 PAM confirm 16628 | D1 ag no DA inactive | Isoprot counter active
CC(=O)c1sc2nc(-c3cccs3)cc(C(F)(F)F)c2c1N	M1 agonist 98, D1 allo mod 5.9 | M1 agonist conf 123 | M4 ag counter inactive | D1 PAM confirm 12244 | D1 ag no DA inactive | Isoprot counter active
CCN(CC)C(=O)c1cccc(-c2ccc(OC)cc2)c1	M1 antagonist -2.2 (no result: S1P1 ag-PAM, S1P3 ag) | M1 antag conf inactive | mGluR4 antag inactive
CCn1cnc2sc(C(=O)N(Cc3ccc(N(C)C)cc3)Cc3ccco3)c(C)c2c1=O	M1 agonist 12, D1 allo mod 4.9 | M1 agonist conf inactive | M4 ag counter inconclusive | D1 PAM confirm 12360 | Isoprot counter active
CCOC(=O)c1c(NC(=O)c2nc3n(n2)C(C(F)F)CC(C)N3)sc2c1CCCC2 (stereo not given)	M1 antagonist -5.7 | M1 antag conf inactive | mGluR4 antag inactive
CN(C(=O)c1ccc(NC(=O)c2cnccn2)cc1)C1CCCCC1	none (no result: S1P1 ag-PAM, S1P3 ag)
COCCCNC(=O)C1CCN(c2ncccn2)CC1	M1 agonist 2.6, D1 allo mod 1.8 | M1 agonist conf inactive | M4 ag counter inactive | D1 PAM confirm inactive | D1 ag no DA inactive | Isoprot counter inactive
C=CCSc1nc2c(cc1C#N)CCC2	none
CCn1c(=O)c(C(C)=O)nc2ccccc21	none
COc1ccc(C2C3C(=O)N(Cc4ccccc4)C(=O)C3ON2c2ccccc2)c(OC)c1OC (stereo not given)	M1 antagonist -2.9 | M1 antag conf inactive | mGluR4 antag inactive
O=C(NCCOc1ccccc1)c1ncn[nH]1	none (no result: S1P1 ag-PAM)
COc1cc2c(cc1OC)C1=C(C#N)CN(C3CCCCC3)CN1CC2	M1 agonist 5.1, D1 allo mod 4.2 | M1 agonist conf inactive | M4 ag counter inactive | D1 PAM confirm 14420 | D1 ag no DA inactive | Isoprot counter active
OCCN=C(c1ccccc1)C12CN3CN(CN(C3)C1)C2	M1 antagonist -2.4 (no result: D1 allo mod) | M1 antag conf inactive | mGluR4 antag inactive
COc1ncnc2c1NC(=O)CS2	none
CCOC(=O)C1CCN(C(=O)CSCc2nc(-c3ccc(OCC)cc3)oc2C)CC1	M1 agonist 5.1, D1 allo mod 5.7 | M1 agonist conf inactive | M4 ag counter inconclusive | D1 PAM confirm 12112 | D1 ag no DA inactive | Isoprot counter active
O=C(CCNC(=O)Cn1ccc2ccccc2c1=O)NCCN1CCN(c2ccccc2F)CC1	none
CCc1nc2ccccc2n(CC)c1=O	M1 agonist 13, D1 allo mod 4.2 | M1 agonist conf inactive | M4 ag counter inactive | D1 PAM confirm 10236 | D1 ag no DA inactive | Isoprot counter active
COc1ccccc1NC(=O)C(C)NS(=O)(=O)c1ccc(Cl)cc1 (stereo not given)	none
COCCCNC(=O)C(C#N)c1nc2ccccc2nc1N1CCCC1 (stereo not given)	M1 agonist 340, D1 allo mod 12 | M1 agonist conf 230 | M4 ag counter 749 | D1 PAM confirm 18008 | D1 ag no DA inactive | Isoprot counter active
CC(C)c1ccc(S(=O)(=O)N2CCN(CC(=O)Nc3ccc4c(c3)OCO4)CC2)cc1	none
COC(=O)C1=C(N)n2c(s/c(=C\c3cccnc3)c2=O)=C(C(=O)OC)C1c1cccnc1 (stereo not given)	none
CCOC(=O)c1oc2ccccc2c1NC(=O)c1cccc(OC)c1	none
Clc1ccc(-n2nnnc2-c2ccccc2)cc1	M1 agonist 3.3, D1 allo mod 3.5 | M1 agonist conf -26 | M4 ag counter inactive | D1 PAM confirm 8784 | D1 ag no DA inactive | Isoprot counter inactive
c1ccc(CN2CCN(c3ncnc4nc[nH]c34)CC2)cc1	none (no result: D1 allo mod)
O=C1Nc2ccccc2C12OCCS2 (stereo not given)	none
O=C(Nc1ncnc2sc3c(c12)CCCCC3)c1ccco1	M1 agonist 37, M1 antagonist -10, D1 allo mod 5.3 | M1 agonist conf inactive | M4 ag counter inactive | D1 PAM confirm 9540 | D1 ag no DA inactive | Isoprot counter inactive
COCCn1cnnc1SCC(=O)c1ccc(S(=O)(=O)N2CCCC2)cc1	none
O=C(CSc1nc2c(c(=O)n1-c1ccc(Cl)cc1)SCC2)Nc1ccc2c(c1)OCCO2	none
COC(=O)c1ccc(OCC(O)CN(CC(C)C)CC(C)C)cc1 (stereo not given)	none
COC(=O)c1cc(OC)c(OC)cc1NC(=O)C1CCC(=O)N1S(=O)(=O)c1ccc(C)cc1 (stereo not given)	M1 agonist -2, D1 allo mod 9.2 | M1 agonist conf inconclusive | M4 ag counter inactive | D1 PAM confirm 16888 | Isoprot counter active

Bioassay records: PubChem, several laboratories
